From ChEMBL document CHEMBL2407036, “Flow Synthesis and Biological Studies of an Analgesic Adamantane Derivative That Inhibits P2X7-Evoked Glutamate Release” (ACS Med Chem Lett, 2013)
Activity calls are given as the source filed them.

Tests used:
Rattus norvegicus [1] = assay: Antinociceptive activity against carrageenan-induced hyperalgesia in rat assessed as paw pressure at 20 mg/kg, po measured after 15 mins (reference value: 32.8 +/- 2.9 g); assay type: functional
How it was run: (§1)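 Rats received intraplantar carrageenan before oral dosing. Paw-pressure withdrawal threshold (g) was measured before treatment and at 15, 30, 60 and 90 min after it. Carrageenan-injected rats given vehicle served as reference, with saline-injected rats as a further control.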

Rattus norvegicus [2] = assay: Antinociceptive activity against carrageenan-induced hyperalgesia in rat assessed as paw pressure at 10 mg/kg, po measured after 30 mins (reference value: 30.6 +/- 3.2 g); assay type: functional; how it was run: as §1
Rattus norvegicus [3] = assay: Antinociceptive activity against carrageenan-induced paw edema in rat assessed as paw edema volume at 3 mg/kg, po measured after 30 mins (reference value: 2.71+/- 0.08 ml); assay type: functional
Rattus norvegicus [4] = assay: Antinociceptive activity against carrageenan-induced hyperalgesia in rat assessed as paw pressure at 10 mg/kg, po measured after 60 mins (reference value: 31.8 +/- 2.2 g); assay type: functional; how it was run: as §1
[5] = molecular target: Prostaglandin G/H synthase 1 (Homo sapiens) (UniProt P23219); assay: Inhibition of COX-1 (unknown origin)
[6] = molecular target: T1, P2X purinoceptor 7 (Rattus norvegicus) (UniProt Q64663); details: Brain, 50 uM
T1 sequence (whole entry): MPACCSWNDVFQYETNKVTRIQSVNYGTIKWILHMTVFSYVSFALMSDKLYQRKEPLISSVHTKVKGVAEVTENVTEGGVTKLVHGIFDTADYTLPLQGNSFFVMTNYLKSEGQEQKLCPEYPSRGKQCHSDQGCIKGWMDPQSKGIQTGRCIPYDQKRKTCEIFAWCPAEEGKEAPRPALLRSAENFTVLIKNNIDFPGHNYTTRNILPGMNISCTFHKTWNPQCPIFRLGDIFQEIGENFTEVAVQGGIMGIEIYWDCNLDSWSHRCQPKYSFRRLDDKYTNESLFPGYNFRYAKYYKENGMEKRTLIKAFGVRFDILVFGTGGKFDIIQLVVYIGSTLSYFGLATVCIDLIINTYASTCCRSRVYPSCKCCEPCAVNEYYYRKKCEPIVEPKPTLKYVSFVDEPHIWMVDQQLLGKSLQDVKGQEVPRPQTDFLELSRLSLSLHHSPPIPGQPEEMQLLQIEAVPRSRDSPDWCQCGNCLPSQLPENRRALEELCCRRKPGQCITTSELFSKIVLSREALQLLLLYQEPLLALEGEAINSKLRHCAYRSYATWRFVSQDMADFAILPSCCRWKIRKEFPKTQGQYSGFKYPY

Rattus norvegicus [7] = assay: Antinociceptive activity against carrageenan-induced hyperalgesia in rat assessed as paw pressure at 20 mg/kg, po measured after 90 mins (reference value: 34.8 +/- 3.1 g); assay type: functional; how it was run: as §1
Rattus norvegicus [8] = assay: Antinociceptive activity against carrageenan-induced hyperalgesia in rat assessed as paw pressure at 20 mg/kg, po measured after 30 mins (reference value: 30.6 +/- 3.2 g); assay type: functional; how it was run: as §1
Rattus norvegicus [9] = assay: Antinociceptive activity against carrageenan-induced hyperalgesia in rat assessed as paw pressure at 20 mg/kg, po measured after 60 mins (reference value: 31.8 +/- 2.2 g); assay type: functional; how it was run: as §1
Mus musculus [10] = assay: Analgesic activity in Swiss albino mouse assessed as inhibition of acetic acid-induced abdominal contraction at 3 mg/kg, po measured after 30 mins; assay type: functional, organism-based; parameters: dose 3 mg/kg; details: Abdominal cavity
How it was run: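 Writhing was induced in Swiss albino mice with 0.6% acetic acid. Drugs were given p.o. 30 min before the test. Writhes were counted at 30 and 60 min and compared with vehicle-treated controls.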

Rattus norvegicus [11] = assay: Antinociceptive activity against carrageenan-induced hyperalgesia in rat assessed as paw pressure at 3 mg/kg, po measured after 30 mins (reference value: 30.6 +/- 3.2 g); assay type: functional; how it was run: as §1
Rattus norvegicus [12] = assay: Antinociceptive activity against carrageenan-induced hyperalgesia in rat assessed as paw pressure at 10 mg/kg, po measured after 90 mins (reference value: 34.8 +/- 3.1 g); assay type: functional; how it was run: as §1
P2X purinoceptor 7 = molecular target: T2, P2X purinoceptor 7 (Rattus norvegicus, UniProt Q64663); assay: Antagonist activity at P2X7 in Sprague-Dawley rat synaptosome assessed as inhibition of BzATP-induced [3H]D-aspartate efflux compound preincubated for 8 mins by liquid scintillation counting; parameters: species or system Brain
T2 sequence (Q64663 whole entry): T1 sequence (whole entry)
How it was run: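 Purified rat cerebrocortical synaptosomes loaded with [3H]D-aspartate and superfused. 100 μM BzATP added for 120 s. Compound added 8 min before BzATP. Ca2+-free conditions used medium with 0.5 mM EGTA, added 18 min before BzATP. Log concentration–response for inhibition of evoked efflux. Mean ± SEM of 3−12 independent experiments in triplicate.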

Rattus norvegicus [13] = assay: Antinociceptive activity against carrageenan-induced hyperalgesia in rat assessed as paw pressure at 3 mg/kg, po measured after 90 mins (reference value: 34.8 +/- 3.1 g); assay type: functional; how it was run: as §1
Mus musculus [14] = assay: Analgesic activity in Swiss albino mouse assessed as inhibition of acetic acid-induced abdominal contraction at 10 mg/kg, po measured after 30 mins in presence of SR-141716A; assay type: functional, organism-based; parameters: dose 10 mg/kg; details: Abdominal cavity
Rattus norvegicus [15] = assay: Antinociceptive activity against carrageenan-induced hyperalgesia in rat assessed as paw pressure at 3 mg/kg, po measured after 15 mins (reference value: 32.8 +/- 2.9 g); assay type: functional; how it was run: as §1
Rattus norvegicus [16] = assay: Antinociceptive activity against carrageenan-induced paw edema in rat assessed as paw edema volume at 10 mg/kg, po measured after 30 mins (reference value: 2.71+/- 0.08 ml); assay type: functional
[17] = molecular target: T1, P2X purinoceptor 7 (Rattus norvegicus); details: Brain, 50 uM; remark: listed apart in the source
Rattus norvegicus [18] = assay: Antinociceptive activity against carrageenan-induced hyperalgesia in rat assessed as paw pressure at 10 mg/kg, po measured after 15 mins (reference value: 32.8 +/- 2.9 g); assay type: functional; how it was run: as §1
[19] = molecular target: T1, P2X purinoceptor 7 (Rattus norvegicus); details: Brain, 50 uM; remark: listed apart in the source
[20] = molecular target: T3, Prostaglandin G/H synthase 2 (Homo sapiens) (UniProt P35354); assay: Inhibition of COX-2 (unknown origin)
T3 sequence (whole entry): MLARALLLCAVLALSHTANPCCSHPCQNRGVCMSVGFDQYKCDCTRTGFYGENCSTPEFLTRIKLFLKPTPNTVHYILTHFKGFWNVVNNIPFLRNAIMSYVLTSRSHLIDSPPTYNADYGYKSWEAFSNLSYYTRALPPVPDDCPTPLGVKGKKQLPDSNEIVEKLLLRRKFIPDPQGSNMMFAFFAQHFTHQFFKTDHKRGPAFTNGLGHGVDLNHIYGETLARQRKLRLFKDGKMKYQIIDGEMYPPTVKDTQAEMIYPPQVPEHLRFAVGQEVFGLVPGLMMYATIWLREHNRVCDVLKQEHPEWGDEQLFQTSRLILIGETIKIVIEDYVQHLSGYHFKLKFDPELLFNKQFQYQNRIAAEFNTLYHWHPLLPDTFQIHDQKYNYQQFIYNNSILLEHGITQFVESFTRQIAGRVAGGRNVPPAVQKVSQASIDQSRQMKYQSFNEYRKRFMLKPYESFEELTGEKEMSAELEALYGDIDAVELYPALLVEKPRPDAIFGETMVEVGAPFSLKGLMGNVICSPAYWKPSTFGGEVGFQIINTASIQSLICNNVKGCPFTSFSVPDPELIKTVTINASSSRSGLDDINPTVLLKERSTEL

Rattus norvegicus [21] = assay: Antinociceptive activity against carrageenan-induced hyperalgesia in rat assessed as paw pressure at 3 mg/kg, po measured after 60 mins (reference value: 31.8 +/- 2.2 g); assay type: functional; how it was run: as §1
Rattus norvegicus [22] = assay: Antinociceptive activity against carrageenan-induced paw edema in rat assessed as paw edema volume at 20 mg/kg, po measured after 30 mins (reference value: 2.71+/- 0.08 ml); assay type: functional
Rattus norvegicus [23] = species: Rattus norvegicus; assay: Inhibition of K+ depolarization-induced [3H]D-aspartate efflux in Sprague-Dawley rat synaptosome preincubated at 50 uM for 8 mins by liquid scintillation counting; assay type: functional, tissue-based; details: Brain
How it was run: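 Purified rat cerebrocortical synaptosomes were loaded with [3H]D-aspartate and superfused. Compound was added 8 min before K+ depolarization, which was applied as KCl for 120 s during superfusion. Evoked tritium efflux was measured. Data are mean ± SEM of 3–12 independent experiments in triplicate.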

Mus musculus [24] = assay: Analgesic activity in Swiss albino mouse assessed as inhibition of acetic acid-induced abdominal contraction at 10 mg/kg, po measured after 30 mins in presence of naxolone; assay type: functional, organism-based; parameters: dose 10 mg/kg; details: Abdominal cavity

Sequence of Prostaglandin G/H synthase 1 (Homo sapiens) (P23219 whole entry): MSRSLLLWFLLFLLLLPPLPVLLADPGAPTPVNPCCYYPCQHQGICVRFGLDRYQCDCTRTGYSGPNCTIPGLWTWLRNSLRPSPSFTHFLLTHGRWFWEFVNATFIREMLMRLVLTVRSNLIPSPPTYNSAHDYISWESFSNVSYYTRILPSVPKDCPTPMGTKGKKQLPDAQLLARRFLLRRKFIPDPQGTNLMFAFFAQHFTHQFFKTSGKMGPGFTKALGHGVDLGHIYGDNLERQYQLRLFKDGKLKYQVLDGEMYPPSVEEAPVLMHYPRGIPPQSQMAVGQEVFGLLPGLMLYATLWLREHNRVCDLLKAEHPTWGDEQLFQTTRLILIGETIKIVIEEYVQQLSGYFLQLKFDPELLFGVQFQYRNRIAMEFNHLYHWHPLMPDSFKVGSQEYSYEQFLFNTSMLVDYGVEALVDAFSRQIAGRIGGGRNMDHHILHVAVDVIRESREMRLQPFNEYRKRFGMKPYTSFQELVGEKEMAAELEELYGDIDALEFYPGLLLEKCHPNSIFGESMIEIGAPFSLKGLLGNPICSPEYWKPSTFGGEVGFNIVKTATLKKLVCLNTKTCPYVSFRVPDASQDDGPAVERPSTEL

## O=C(NC1(C(=O)NC2CC2)C2CC3CC(C2)CC1C3)c1ccccc1 (stereo not given)
Rattus norvegicus [1]
  Activity: 48.4 g
Rattus norvegicus [2]
  Activity: 52.7 g
Rattus norvegicus [3]
  Activity: 2.53 mL
Rattus norvegicus [4]
  Activity: 43.4 g
[5]
  inhibition: inactive
[6]
  inhibition: inactive
Rattus norvegicus [7]
  Activity: 33.6 g
Rattus norvegicus [8]
  Activity: 53.9 g
Rattus norvegicus [9]
  Activity: 48.3 g
Mus musculus [10]
  inhibition: Active
Rattus norvegicus [11]
  Activity: 40.8 g
Rattus norvegicus [12]
  Activity: 38.2 g
P2X purinoceptor 7
  IC50: 7.7 µM
Rattus norvegicus [13]
  Activity: 36.9 g
Mus musculus [14]
  inhibition: Active
Rattus norvegicus [15]
  Activity: 39.1 g
Rattus norvegicus [16]
  Activity: 2.06 mL
[17]
  inhibition: inactive
Rattus norvegicus [18]
  Activity: 44.2 g
[19]
  inhibition: Active
[20]
  inhibition: inactive
Rattus norvegicus [21]
  Activity: 35.6 g
Rattus norvegicus [22]
  Activity: 2.1 mL
Rattus norvegicus [23]
  inhibition: inactive
Mus musculus [24]
  inhibition: Active
